# Screening data: PubChem BioAssay, The Scripps Research Institute Molecular Screening Center
# Tb MetRS inh = Trypanosoma brucei MetRS inhibition | purified T. brucei MetRS, ATP depletion, Kinase-Glo luminescence | inhibition, % at 11.9 µM | 360,000 tested, 0.4% active | AID 624268;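 active = inhibition above a per-plate cutoff of the control wells' mean inhibition plus 3 SD, cut at about 5.5% in these data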
#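 Material: parasite MetRS enzyme / Replication: singlicate, one well per compound / Signal: luminescence of leftover ATP / Schedule: 2 h aminoacylation at 25 °C after 15 min preincubation / Medium: HEPES-MgCl2-KCl buffer plus DTT, spermine, BSA, pyrophosphatase / Doses: 11.9 µM single point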
# sPLA2-III inh = Blocks human group III sPLA2 activity; QFRET BODIPY PC-A2 liposome hydrolysis, fluorescence; AID 743126; inhibition, % at 12.2 µM; 370,000 tested, 0.56% active; Q9NZ20;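 active = inhibition above mean plus 3 SD of compounds lying within the high and low control bounds, cut at about 19% in these data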
# PLCb3 inh = blocks human PLC-beta3 enzyme activity. Q01970. Purified PLC-beta3, fluorogenic substrate, fluorescence. inhibition, % at 12.2 µM. 370,000 tested, 0.18% active. AID 720704; in the data active = inhibition above about 11%
# Target sequence (Q01970 whole entry, looked up): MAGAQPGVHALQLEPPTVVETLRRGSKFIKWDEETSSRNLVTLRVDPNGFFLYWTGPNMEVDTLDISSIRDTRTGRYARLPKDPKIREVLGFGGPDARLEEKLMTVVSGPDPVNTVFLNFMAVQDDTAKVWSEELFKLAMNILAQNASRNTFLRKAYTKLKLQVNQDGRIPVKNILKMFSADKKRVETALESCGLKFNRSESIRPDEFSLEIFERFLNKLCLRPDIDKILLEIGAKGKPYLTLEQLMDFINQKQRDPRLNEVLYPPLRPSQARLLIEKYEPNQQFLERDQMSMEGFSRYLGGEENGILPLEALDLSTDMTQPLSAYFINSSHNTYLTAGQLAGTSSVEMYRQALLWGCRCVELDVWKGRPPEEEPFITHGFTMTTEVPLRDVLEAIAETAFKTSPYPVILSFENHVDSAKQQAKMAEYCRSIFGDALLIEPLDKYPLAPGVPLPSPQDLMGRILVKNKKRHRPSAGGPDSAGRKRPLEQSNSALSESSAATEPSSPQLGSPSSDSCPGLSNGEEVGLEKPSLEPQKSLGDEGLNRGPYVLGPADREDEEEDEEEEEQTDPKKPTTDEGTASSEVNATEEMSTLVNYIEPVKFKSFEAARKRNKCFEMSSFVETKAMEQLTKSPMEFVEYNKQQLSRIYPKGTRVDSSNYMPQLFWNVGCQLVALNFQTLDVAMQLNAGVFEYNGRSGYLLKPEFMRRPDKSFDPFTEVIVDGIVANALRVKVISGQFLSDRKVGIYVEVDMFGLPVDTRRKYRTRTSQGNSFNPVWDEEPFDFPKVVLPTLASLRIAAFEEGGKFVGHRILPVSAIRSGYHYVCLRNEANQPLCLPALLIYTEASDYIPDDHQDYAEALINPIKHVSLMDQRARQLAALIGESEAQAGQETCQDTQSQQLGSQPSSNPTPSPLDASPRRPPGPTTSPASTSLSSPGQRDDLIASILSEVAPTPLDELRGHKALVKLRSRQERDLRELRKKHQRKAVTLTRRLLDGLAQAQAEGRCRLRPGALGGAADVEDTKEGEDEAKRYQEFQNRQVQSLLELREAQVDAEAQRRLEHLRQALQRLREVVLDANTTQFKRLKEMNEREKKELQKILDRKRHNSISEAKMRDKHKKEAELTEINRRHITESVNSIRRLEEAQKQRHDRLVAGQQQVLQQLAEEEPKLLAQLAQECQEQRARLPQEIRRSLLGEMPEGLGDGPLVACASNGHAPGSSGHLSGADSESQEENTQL
# PLCg1 inh = PLC-gamma1 (human) inhibition, primary screen; P19174; purified PLC-gamma1, fluorogenic substrate, fluorescence; inhibition, % at 12.2 µM; 370,000 tested, 0.84% active
# PLCgamma1 ctr = PLC-gamma1 inhibition, counter-screen for PLC-beta3 hits; AID 743258; shares compounds with PLCg1 inh; inhibition, % at 12.3 µM; 3,300 tested, 3.1% active; purified PLC-gamma1, fluorogenic substrate, fluorescence
# PLCb3 confirm = human PLC-beta3 inhibition, confirmation. shares compounds with PLCg1 inh. purified PLC-beta3, fluorogenic substrate fluorescence. inhibition, % at 12.3 µM. 3,300 tested, 1% active. AID 743261; in the data active = inhibition above about 11%
# Hits are given with their value; . = inactive; / = no result given; ! = a repeat was not active. Rows were chosen to be rich in hits. Some 1.9% of all compounds tested hit in one or more screens of this group. Cut-off read from the data, not from the text of the source, unless noted: active = inhibition above about 9.5%; inactive = the rest.
SMILES,Tb MetRS inh,sPLA2-III inh,PLCb3 inh,PLCg1 inh,PLCgamma1 ctr,PLCb3 confirm
CCOc1ccc(/C=C/C(=O)Nc2ccc(OC)cc2[N+](=O)[O-])cc1,.,.,10.8,.,.,.
CC(C)(C)NC(=O)[C@@H]1C[C@@H]2CCCC[C@@H]2CN1C[C@@H](O)[C@H](Cc1ccccc1)NC(=O)[C@H](CC(N)=O)NC(=O)c1ccc2ccccc2n1,.,.,.,9.7!,.,.
O=C(Cc1cccs1)N1CCC(c2nc3c(nnn3Cc3ccccc3)c(=O)[nH]2)CC1,.,.,12.5,10.0,.,12.1
CCCCn1c(CCNC(=O)c2ccco2)nc2ccccc21,.,.,.,.,/,/
COC(=O)CN(Cc1cn(Cc2ccccc2)nn1)S(=O)(=O)c1ccccc1Br,/,.,.,.,/,/
CC(C)N(CCO)C(=O)CCc1nnc(Cc2cccc(C(F)(F)F)c2)o1,.,.,.,9.7,.,.
O=c1cc(/N=C/c2coc3cc(Br)ccc3c2=O)[nH]c(=S)[nH]1,.,.,.,.,/,/
Nn1c(SCC(=O)Nc2nccs2)nnc1-c1cc(-c2ccc(Cl)cc2)n[nH]1,/,.,.,.,/,/
CC(=O)N1CCN(S(=O)(=O)c2ccc3c(c2)oc(=O)n3C)CC1,/,.,.,.,/,/
O=C(NC1CCCCN(Cc2ccc(OC(F)(F)F)cc2)C1=O)c1cccc(C(F)(F)F)c1 (stereo not given),/,.,.,.,/,/
CC1CCCCN1C(=O)c1ccccc1OC1CCN(S(C)(=O)=O)CC1 (stereo not given),.,.,.,9.5,.,.
CCCCCc1c(-c2cccc(Cl)c2)ncn1CCc1ccccc1OC,.,.,.,10,.,.
CCCC(=O)OCC(=O)Nc1ccc(N=Nc2ccccc2)cc1,.,.,.,9.6,.,.
Cn1c(N=Nc2ccccc2)nc2ccccc21,.,.,12.3,.,.,.
COC(=O)c1cc2c(c3c4cc(C)ccc4n(S(=O)(=O)c4ccccc4)c13)C(=O)N(Cc1ccc(C(F)(F)F)cc1)C2,/,.,.,.,/,/
COC(=O)NC(NC(=S)Nc1ccc([N+](=O)[O-])cc1)C(Cl)(Cl)Cl (stereo not given),.,.,11.5,.,.,.
O=C(NCCc1ccccc1F)C1CC(=O)N(c2ccccc2)C1 (stereo not given),.,.,.,.,/,/
O=C(CC1SCCNC1=O)Nc1cc(Cl)cc(Cl)c1 (stereo not given),.,.,11.9,.,.,.
CCCC1CCC2(CCCN2CCOC(=O)Nc2cccc(Cl)c2)CC1 (stereo not given),/,.,.,.,/,/
NC1=C(Cl)C(=O)c2ccc(S(N)(=O)=O)cc2C1=O,.,.,.,16.1,19.1,.
Cc1ccc(-c2nn(-c3ccccc3)cc2C(=O)Nc2ccc(C)c(S(=O)(=O)N3CCOCC3)c2)cc1,.,.,.,9.6,.,.
Cc1ccc(OCCCn2c(CO)nc3ccccc32)cc1,.,.,.,.,/,/
O=S(=O)(Nc1nc2ccccc2s1)c1cc(F)ccc1F,.,.,.,9.5,.,.
CCCCCCOC(=O)CCn1[nH]c(=O)c2ccccc2c1=O,.,.,.,.,/,/
O=C(Nc1cccc(Cl)c1)c1csc(COCCO)n1,.,.,.,10.0,.,.
SMILES,Tb MetRS inh,sPLA2-III inh,PLCb3 inh,PLCg1 inh,PLCgamma1 ctr,PLCb3 confirm
O=C(NCc1ccccn1)c1ccc(Cl)c(S(=O)(=O)N2CCCCCC2)c1,.,.,.,9.9,.,.
COC(=O)C1CN(Cc2cn(Cc3ccccc3)nn2)CCS(=O)(=O)N1Cc1ccc(OC)cc1 (stereo not given),/,.,.,.,/,/
O=C(Nc1ccc(F)cc1F)C1CCN(c2nnc(-n3cccc3)s2)CC1,/,.,.,.,/,/
C[C@H](CO)N1C[C@H](C)[C@@H](CN(C)S(=O)(=O)c2ccc3c(c2)OCCCO3)OCc2cn(nn2)CCCC1=O,.,.,.,9.5,.,.
COc1ccc(S[C@]2(C(=O)N3CCN(C(C)=O)CC3)CC(=O)N(C(=O)CCc3ccccc3)[C@@H]2c2ccc(OC)cc2)cc1,/,.,.,10.8,.,.
Cc1ccc(-n2c(Cc3cccs3)nnc2SCC(=O)Nc2cccc3ccccc23)cc1,/,.,.,13,.,.
COc1ccc(C(=O)Oc2ccc(C(C)=O)cc2)c(OC)c1,.,.,.,10.0,.,.
Cc1ccccc1NC(=O)Nc1ccc(C(F)(F)F)cc1,.,.,12.0,12.7,.,.
COc1cccc(S(=O)(=O)N(C)C[C@H]2OCc3cnnn3CCCC(=O)N([C@@H](C)CO)C[C@@H]2C)c1,.,.,11.0,.,.,.
CCC(=O)N1CCc2cc(Br)c(S(=O)(=O)N3CCC(C(=O)NC(C)(C)C)CC3)cc21,/,.,.,.,/,/
NC1(CO)COC(c2ccccc2)OC1 (stereo not given),.,.,11.8,.,.,.
CC(CN1CCOCC1)OC(=O)c1cccc(Br)c1 (stereo not given),.,.,11.7,.,.,.
O=S(=O)(c1ccc(C(F)(F)F)cc1)N1CCCc2nc(-c3ccccc3)ccc21,/,.,.,.,/,/
COC(=O)[C@H](CC(C)C)N(CCCc1cn(CC2CCCCC2)nn1)S(=O)(=O)c1ccccc1Br,/,.,.,.,/,/
N=C(N)SCc1cn(-c2ccccc2)nc1-c1ccc(Br)cc1,.,.,.,9.5,.,.
COCCCN1C(=O)[C@H](CC(=O)NCc2ccc(C)o2)[C@]2(C(=O)OC)CCCCC=C12,/,.,.,.,/,/
C(=N\N1CCN(c2ccccn2)CC1)/c1ccccn1,.,.,.,9.7,.,.
CC1=NC2=CC=CC3=NC(C(Cl)(Cl)Cl)=NC(=N1)N23,/,.,.,.,/,/
O=C(O)c1cccc(Cn2c(Cl)c(/C=N/NC(=O)c3ccccc3)sc2=O)c1,.,.,.,.,/,/
CCCCCCCC(=O)N1c2ccccc2NC(=O)C1CC(=O)Nc1ccc(C(=O)O)cc1 (stereo not given),.,.,.,.,/,/
Cc1cccc(NC(=O)CCCN2C(=S)NC(C)(C)CC2C)c1C (stereo not given),.,.,.,.,/,/
Nc1nnc(SCc2ccc(Cl)cc2)s1,.,.,.,.,/,/
CCOC(=O)C1=C(C(=O)OCC)C2N(Cc3ccc(C#N)cc3)c3ccccc3[C@@]23C[C@@H](C(=O)OC)N(S(=O)(=O)c2ccccc2C)C3=N1 (stereo not given in full),/,.,.,.,/,/
O=C(NNS(=O)(=O)c1ccccc1[N+](=O)[O-])c1ccccc1Cl,.,.,.,.,/,/
C#CCNC(=O)C[C@H]1C[C@@]2(C(=O)OC)C(=C[C@H](C(C)C)O[C@@H]2C2CC2)N(CCc2ccc(OC)c(OC)c2)C1=O,/,.,.,.,/,/
Cc1ccc2cc(CN(CC3CCCO3)C(=S)Nc3ccccc3)c(=O)[nH]c2c1 (stereo not given),.,.,.,.,/,/
COc1ccc(CCNC(=O)c2c(O)c3c([nH]c2=O)CCCC3)cc1,.,.,.,11,.,.
CCn1c(N2CCC(C)CC2)nc2c1c(=O)n(C)c(=O)n2C,.,25.6,.,11.7,.,.
COc1ccc(S[C@]2(C(=O)N3CCOCC3)CC(=O)N(C(=O)c3ccccc3)[C@@H]2c2ccc(OC)cc2)cc1,/,.,.,.,/,/
